HEK293 NFkB inh: lowers PMA/ionomycin-induced NF-kB signal in HEK293 cells. HEK-293 NF-kB luciferase reporter, luminescence. inhibition, % at 3 µM. hit rate 0.21% among 62,000. AID 465;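 active means inhibition above the mean of all tested compounds plus 3 SD, cut at about 40% in these data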;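 further: 0% = stimulated DMSO wells and 100% = 10 µM reference inhibitor 5653914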
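Material: HEK-293 cells with stable firefly luciferase reporter driven by four HIV NF-kB elements / Also added: PMA plus ionomycin mix as NF-kB-activating stimulus / Compound dosing: 3 µM once, 0.30% DMSO / Times: 1 h pretreatment, 16 h stimulation, 37 °C / Signal: luminescence / Evaluation: per-plate % inhibition versus controls / Benchmarks: DMSO and 10 µM reference inhibitor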
D1 allo mod: allosteric modulators of human D1 dopamine receptor; P21728; HEK293 D1, CRE-luciferase, dopamine EC30 potentiation; actives deviate in either direction; B-score at 10 µM; hit rate 5.9% among 58,000;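 active means luminescence count or its row- and column-corrected plate score outside the 99.7% band of the plate's sample wells, on either side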
mHtt clearance: mutant huntingtin protein clearance | HeLa Exon1htt(103Q)mCFP, aggregate imaging; zero = plate's median compound well | inhibition, % at 1.5 µM | hit rate 0.42% among 47,000;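 active means inhibition of aggregate fluorescence above about 70%, also judged a hit by eye on the cell image, limit read from the data, passing the limit was not always enough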;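 further: cells exposed to compound for three days before fixation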
M1 ag: agonists of M1 muscarinic receptor; hit rate 3% among 64,000; AID 626; CHO-M1 cells, Fluo-4 calcium fluorescence, agonist mode; stronger effect = higher value; B-score at 10 µM;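 active means fluorescence rise, raw or as B-score row- and column-corrected plate score, outside the 99.7% band of its plate's samples, either direction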
Jurkat viability: cytotoxic compounds reducing Jurkat cell viability; Jurkat E6.1 viability, ATP luminescence, 48 h; inhibition, % at 4 µM; hit rate 1.2% among 56,000; AID 463;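 active means inhibition above the mean inhibition of all tested compounds plus 3 SD, cut at about 28% in these data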
M1 antagonist: antagonists of rat M1 muscarinic receptor | AID 628 | hit rate 3.4% among 64,000 | P08482 | B-score at 10 µM | CHO-M1 cells, Fluo-4 calcium, ACh EC80 antagonist mode; stronger effect = lower value;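 active means calcium fluorescence response, raw or row-and-column corrected B-score, differing from the plate sample mean either way at a set confidence level, mostly lower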
Target sequence (P08482 whole entry, looked up): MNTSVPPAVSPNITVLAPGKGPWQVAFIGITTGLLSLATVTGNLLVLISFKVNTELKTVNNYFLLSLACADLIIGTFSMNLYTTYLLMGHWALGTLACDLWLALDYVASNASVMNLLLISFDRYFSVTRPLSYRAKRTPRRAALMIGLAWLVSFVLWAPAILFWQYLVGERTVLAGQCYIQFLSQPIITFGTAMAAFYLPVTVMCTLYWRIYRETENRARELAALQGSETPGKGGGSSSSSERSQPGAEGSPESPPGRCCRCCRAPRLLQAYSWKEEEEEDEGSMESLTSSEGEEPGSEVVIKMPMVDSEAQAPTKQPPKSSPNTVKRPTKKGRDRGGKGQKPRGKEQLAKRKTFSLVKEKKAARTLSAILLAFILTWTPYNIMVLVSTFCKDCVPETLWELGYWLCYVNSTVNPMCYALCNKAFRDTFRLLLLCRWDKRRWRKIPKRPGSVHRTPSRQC
D1 mod confirm: confirmation of human D1 dopamine receptor allosteric modulators; shares compounds with D1 allo mod; HEK293 D1 CRE-luciferase, dopamine EC30 potentiation; stronger effect = higher value; luminescence at 10 µM; hit rate 88% among 2,200; AID 642;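 active means luminescence in either of two replicates above the same-plate mean plus 3 SD of the low-dose dopamine control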
D1 ag no DA: secondary test of D1 modulators: activity without dopamine. luminescence at 10 µM. HEK293 D1 CRE-luciferase, luminescence, no dopamine; stronger effect = higher value. AID 646. hit rate 0.8% among 1,900. shares compounds with D1 allo mod; in the data active means luminescence above about 3900
Isoprot counter: counter-screen for D1 modulators: isoproterenol response in HEK293 cells; shares compounds with D1 allo mod; HEK293 D1 CRE-luciferase, isoproterenol EC30 counter-screen; stronger effect = higher value; luminescence at 10 µM; hit rate 63% among 2,200;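 active means luminescence in either replicate above plate mean of wells with a partly effective reference agonist dose plus 3 SD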;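 further: isoproterenol raises cAMP through native beta-adrenoceptor Gs so signal bypasses D1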
* = called active by the depositor; i = inactive; . = no result given. Shown are actives, neighbours in structure and some others; about 9.5% of the full set was active somewhere.

SMILES	HEK293 NFkB inh	D1 allo mod	mHtt clearance	M1 ag	Jurkat viability	M1 antagonist	D1 mod confirm	D1 ag no DA	Isoprot counter
N#Cc1cc2ccccc2nc1SCC(=O)Nc1ccc(S(=O)(=O)N2CCCC2)cc1	5	2.5*	30	-0.21	13	0.022	9776*	1832	2628
CCC(C)NC(=O)c1c(F)c(F)c(F)c(F)c1F (stereo unspecified)	.	.	33	.	.	.	.	.	.
COc1ccc(C2CC(c3ccccc3C)n3nc(N)nc3N2)cc1 (stereo unspecified)	12	-0.011	.	0.013	1	-0.048	.	.	.
O=C(c1ccccc1)c1nc2ccccc2[nH]c1=O	19	1.5	.	-0.017	6	0.44	.	.	.
CCOC(=O)C1=C(NC(=O)c2ccc(Br)o2)Nc2ccccc2N=C1	10	19*	4	-0.24	6	0.51	24204*	1580	5344*
O=C1c2ccccc2S(=O)(=O)N1Cc1nc2ccccc2s1	24	.	.	-1.1	8	-0.13	.	.	.
CC(C)n1nnnc1SCC(=O)NCc1ccc2c(c1)OCO2	.	.	37	.	.	.	.	.	.
CCOc1ncccc1C(=O)Nc1ccc(Cl)cc1	14	2.5*	.	0.52	-2	0.085	12668*	1652	3184*
CCOc1ncccc1C(=O)NCC1COc2ccccc2O1 (stereo unspecified)	14	13*	2	0.39	1	-0.15	17888*	.	4208*
O=C(O)CCCn1nc(-c2ccccc2)c2ccccc21	2	.	.	-0.08	2	0.67	.	.	.
CCc1nc2ccccc2c(C(=O)OC2CCOC2=O)c1C (stereo unspecified)	8	5.4*	.	-0.75	-1	-0.015	11292*	1608	4024*
O=c1c2cc(Br)ccc2nc2n1CCCCC2	.	.	26	.	.	.	.	.	.
CCOc1ccc(C2CC(c3cccc(C)c3)n3nc(N)nc3N2)cc1 (stereo unspecified)	13	5*	.	0.23	-8	-0.99	10456*	.	2684*
O=C(c1cc2c(s1)CCCC2)N1CCN(Cc2ccc3c(c2)OCO3)CC1	9	-0.021	.	-0.53	-7	0.34	.	.	.
COc1ccc2[nH]c(=O)c(CN(CCO)C(=O)c3ccccc3F)cc2c1	0	.	.	.	-6	.	.	.	.
c1ccc(Cc2nn3c(COc4ccccc4)nnc3s2)cc1	7	9.1*	-14	-0.46	6	-0.63	17316*	1624	3636*
Cn1c(SCc2ccon2)nc2ccccc2c1=O	15	5.9*	22	-0.93	-2	0.11	6248*	1464	3076
CCOC(=O)c1c(N)c(C#N)cn1-c1ccccc1	1	20*	31	0.51	-7	-0.82	19404*	1788	4256*
CCC(C)N(C(=O)CSc1nc(-c2ccccc2)cs1)C1CCS(=O)(=O)C1 (stereo unspecified)	.	.	-16	.	.	.	.	.	.
Cc1ccc(Cn2c(-n3nc(C)cc3C)nc3c2c(=O)[nH]c(=O)n3C)cc1	9	3.5*	45	1.5	-6	-0.0067	9484*	1480	2868
c1ccc(CSc2nnc(-c3ccco3)n2Cc2ccco2)cc1	-5	-2.2	.	-0.46	.	-0.51	.	.	.
COc1ccc(/C=N/n2c(N)nc3ccccc32)cc1OC	16	9.5*	-7	.	1	.	21348*	1544	4316*
CSc1nc(NC(C)(C)C)nc(N2CCOCC2)n1	12	15*	-36	0.58	.	1.2	15276*	1464	4000*
S=c1[nH]nc(Cc2cccc3ccccc23)n1-c1ccccc1	.	.	-45	.	.	.	.	.	.
COc1ccc(CCN2CCCn3c2nc2c3c(=O)n(Cc3ccccc3F)c(=O)n2C)cc1OC	6	6.3*	.	0.55	8	0.37	17816*	1740	3112
SMILES	HEK293 NFkB inh	D1 allo mod	mHtt clearance	M1 ag	Jurkat viability	M1 antagonist	D1 mod confirm	D1 ag no DA	Isoprot counter
C=CCn1c2ccccc2c2nnc(SCC(=O)NC(C(=O)OC)C(C)C)nc21 (stereo unspecified)	18	4.4*	-1	0.12	4	1.3	7244*	1452	2732
CCc1nc(NCCc2ccccn2)c2nnn(Cc3ccccc3F)c2n1	3	12*	.	1.5	1	-0.4	20308*	1720	4856*
CC(C)Oc1ccccc1C1CC(=O)Nc2cc3c(cc21)OCCO3 (stereo unspecified)	16	2.3*	-438	1.5	98*	0.48	10132*	1612	3044
O=c1c2ccccc2nc(SCc2cn3ccsc3n2)n1-c1ccccc1F	18	5.7*	29	0.66	2	1.1	14876*	1836	6172*
CC(C)(C)n1nc2c(c1NC(=O)c1ccc(Br)cc1)CS(=O)C2 (stereo unspecified)	4	-0.42	.	0.21	1	-0.17	.	.	.
O=c1n(Cc2ccccc2)c2cc(Cl)cnc2n1Cc1ccccc1	6	8.1*	-10	-0.14	4	-0.3	9248*	1640	2708
CCCCOC(=O)CSc1nc2c(c(=O)[nH]c(=O)n2C)n1C/C=C(\C)Cl	7	-0.49	-55	-0.29	0	-0.0019	.	.	.
CC(C)C(=O)NCCCc1ccccc1	.	.	-17	.	.	.	.	.	.
O=C(COc1ccccc1)NCc1nnc(SCC(=O)Nc2nccs2)n1-c1ccccc1	1	3.9*	.	1.3	-6	-1.1	7240	1652	2188
Cc1ccc(C(=O)Cn2nnc3ccccc32)cc1	.	.	-25	.	.	.	.	.	.
COc1ccc(-c2noc(CSc3ccccc3)n2)cc1OC	-4	9.4*	-28	0.23	-2	-0.42	8800*	1600	3028*
CCOc1cc(C2C(C(=O)OC)=C(C)N=C3SCCC(=O)N32)ccc1OC(C)=O (stereo unspecified)	-1	5.1*	2	-0.48	6	0.19	6516*	.	2496*
CC1CN(c2ncnc3c2oc2ccccc23)CC(C)O1 (stereo unspecified)	20	5.6*	-4	-1.3	3	-0.16	12424*	1820	3752*
CCOC(=O)c1sc2ccc(S(=O)(=O)N3CCOCC3)cc2c1N	0	6.7*	-37	0.044	.	0.28	5484	.	2888*
Cc1ccc(-n2nnnc2SCC(=O)c2cc(C)n(CC3CCCO3)c2C)cc1 (stereo unspecified)	8	0.11	.	-0.46	0	0.011	.	.	.
COc1ccc(C(=O)Nc2nncs2)cc1S(=O)(=O)N1CC(c2ccccc2)CC1=O (stereo unspecified)	-2	-0.029	-4	0.33	4	-0.42	.	.	.

Source: PubChem BioAssay (several laboratories)
